Measured values: ChEMBL document CHEMBL1134326, “C-16 artemisinin derivatives and their antimalarial and cytotoxic activities: syntheses of artemisinin monomers, dimers, trimers, and tetramers by nucleophilic additions to artemisitene” (J Med Chem, 2001)
pEC50, pIC50: −log10 of the molar value.

Key:
Plasmodium falciparum = test: Antimalarial activity against Plasmodium falciparum; type: functional, organism-based
Summary of the method: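 P. falciparum K1 (multidrug-resistant), asexual erythrocytic stage kept in continuous in vitro culture; microculture radioisotope method after Desjardins. EC50 is the concentration giving 50% reduction in parasite growth, measured as [3H]hypoxanthine uptake. Artemisinin and dihydroartemisinin served as standards.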

Vero = test: Cytotoxicity against vero cells.; type: functional, cell-based; conditions: Chlorocebus sabaeus
Summary of the method: (§1)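 Colorimetric cytotoxicity assay after Skehan on KB, BC and vero cell lines. Maximum concentration tested 130 µM. Ellipticine was the positive control. IC50 is reported in µM.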

[1] = Cytotoxicity against KB cells.; type: functional, cell-based; conditions: Homo sapiens; summary of the method: as §1
BC [2] = test: Cytotoxicity against BC cells.; type: functional, cell-based; conditions: Homo sapiens; summary of the method: as §1
[3] = Therapeutic index(TI) as IC50 of vero cells to that of EC50; type: cell-based, Cricetulus griseus; conditions: chinese hamster, read-out: Ti
[4] = Therapeutic index (TI) determined as IC50 of vero cells to that of EC50; type: cell-based; conditions: plasmodium falciparum, read-out: TI
BC [5] = test: Cytotoxicity against BC cells; type: functional, cell-based; conditions: Homo sapiens; summary of the method: as §1
KB = test: Cytotoxicity against KB cells; type: functional, cell-based; conditions: Homo sapiens; summary of the method: as §1

Compound	pEC50 (Plasmodium falciparum)	pIC50 (Vero)	pIC50 [1]	pIC50 (BC [2])	selectivity ratio [3]	selectivity ratio [4]	IA (BC [5])	IA (KB)
CCCCCCC1(CC2C(=O)OC3OC4(C)CCC5C(C)CCC2C35OO4)C(=O)OC2OC3(C)CCC4C(C)CCC1C24OO3 (stereo not given)	8.30	5.60	5.40	5.89	5			
C[C@@H]1CC[C@H]2[C@@H](Cc3cccc(F)c3)C(=O)O[C@@H]3O[C@]4(C)CC[C@@H]1[C@]32OO4	7.68	< 3.89				6.3	Cytotoxic	Cytotoxic
